Test [1] is described as follows: DPPH radical scavenging activity. The class given is functional. In a few lines: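 Samples dissolved in EtOH and diluted to 500, 100, 50 and 10 µg/mL (concentrations before mixing). Each 20 µL aliquot was mixed immediately with 180 µL DPPH, with an EtOH blank. After 20 min, A517 was read. Scavenging was taken as the fall in DPPH absorbance relative to a sample-free DPPH control. IC50 was interpolated from concentration-inhibition curves as the mean of triplicates.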
On the technique in general: The DPPH test is a chemical assay of radical scavenging.

Test [2] deals with PC-12. Put plainly: Neurotrophic effect in rat PC12 cells. The class given is functional, cell-based. In a few lines: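 PC12 cells without NGF were exposed to test compounds at 1–100 µM and examined for neurotrophic activity.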
Test [3] has as its system PC-12. Put plainly: Neurotrophic effect in rat NGF-induced PC12 cells upto 100 uM. The class given is functional, cell-based. In a few lines: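 PC12 cells were co-treated with NGF and test compounds at 1–100 µM, then checked for neurotrophic effects.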

Structures are written as SMILES. pIC50: −log10 of the molar value. Active and inactive are the calls of the source. The calls are words filed in the database; no cut-off is given here.

`Oc1cc(O)c2c(c1)O[C@H](c1ccc(O)c(O)c1)[C@@H](O)C2` [CATECHIN]: in test [1], the pIC50 (usually −log10 of the IC50, conventionally taken in molar units) was 5.00. In the case of `COC(=O)C[C@@H]1c2cc(O)c(O)cc2Oc2cc(O)c3c(c21)O[C@H](c1ccc(O)c(O)c1)[C@H](O)C3` [CATIGUANIN A], the outcome with PC-12 [2] and in the test on PC-12 [3] was inactive. For the same compound, the pIC50 in test [1] is 5.15. With `COC(=O)C[C@H]1c2cc(O)c(O)cc2Oc2cc(O)c3c(c21)O[C@H](c1ccc(O)c(O)c1)[C@H](O)C3` [CATIGUANIN B], in test [1], the pIC50 was 5.17.

`O=C1C[C@@H](c2ccc(O)c(O)c2)c2c(cc(O)c3c2O[C@H](c2ccc(O)c(O)c2)[C@H](O)C3)O1` [CINCHONAIN IA]: the outcome with PC-12 [2] and in the test with PC-12 [3] was inactive. This compound gave a pIC50 in test [1] of 5.03.

With `O=C1C[C@H](c2ccc(O)c(O)c2)c2c(cc(O)c3c2O[C@H](c2ccc(O)c(O)c2)[C@H](O)C3)O1` [CINCHONAIN IB], in test [1], the pIC50 is 5.29. For the compound `O=C1C[C@H](c2ccc(O)c(O)c2)c2c(O)cc3c(c2O1)C[C@@H](O)[C@@H](c1ccc(O)c(O)c1)O3` [CINCHONAIN IC], the pIC50 in test [1] was 5.60.

In test [1], `O=C1C[C@@H](c2ccc(O)c(O)c2)c2c(O)cc3c(c2O1)C[C@@H](O)[C@@H](c1ccc(O)c(O)c1)O3` [CINCHONAIN ID] showed a pIC50 of 5.64.

For the origin of these results see ChEMBL document CHEMBL1141358, “Antioxidant phenylpropanoid-substituted epicatechins from Trichilia catigua” (J Nat Prod, 2007).
